Measurements collected from several papers.
Compare with care: the assays were run in different laboratories.
Target: Serine/threonine-protein kinase TBK1 (TBK1, Homo sapiens, UniProt Q9UHD2)
One construct used (Q9UHD2 1-729): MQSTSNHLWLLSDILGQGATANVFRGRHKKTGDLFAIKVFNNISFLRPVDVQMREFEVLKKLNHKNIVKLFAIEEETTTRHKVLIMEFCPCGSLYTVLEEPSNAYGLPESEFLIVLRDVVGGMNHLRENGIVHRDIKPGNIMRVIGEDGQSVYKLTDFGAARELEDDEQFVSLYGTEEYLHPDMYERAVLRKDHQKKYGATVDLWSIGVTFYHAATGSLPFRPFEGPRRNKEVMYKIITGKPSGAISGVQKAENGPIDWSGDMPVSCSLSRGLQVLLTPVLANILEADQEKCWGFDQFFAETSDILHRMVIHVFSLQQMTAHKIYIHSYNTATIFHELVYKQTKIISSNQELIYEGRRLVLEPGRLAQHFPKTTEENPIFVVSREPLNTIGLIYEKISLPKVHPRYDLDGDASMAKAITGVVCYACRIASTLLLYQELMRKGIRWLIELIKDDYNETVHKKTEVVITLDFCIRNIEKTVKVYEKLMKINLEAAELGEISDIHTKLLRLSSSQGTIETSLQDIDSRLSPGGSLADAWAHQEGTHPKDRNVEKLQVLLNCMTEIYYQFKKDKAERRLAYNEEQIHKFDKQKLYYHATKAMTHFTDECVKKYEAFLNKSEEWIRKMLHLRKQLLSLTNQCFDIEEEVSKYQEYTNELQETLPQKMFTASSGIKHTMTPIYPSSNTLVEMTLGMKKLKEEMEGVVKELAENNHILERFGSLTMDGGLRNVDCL

SMILES | read-out | mode | method | tested at | measurement | result
C=CC(=O)N1CCC([C@@H]2CCNc3c(C(N)=O)c(-c4ccc(Oc5ccccc5)cc4)nn32)CC1 | enzyme activity | inhibitor | – | 1 µM | inhibition | 15%
CCCCC(=O)Nc1ccc(-c2ccc3ncn(CCC)c(=O)c3c2)cn1 | binding | – | competition with immobilised ligand | 0.5 µM | remaining binding | 100%
Cc1cc(O)c(-c2ccc([C@@H](C)CN(C)C)cc2)c2c1[nH]c(=O)c1sccc12 | enzyme activity | inhibitor | – | 0.1 µM | inhibition | -4.68%
CC(C)S(=O)(=O)c1ccc2nccc(Nc3ccc4sc(C5CCCC5)nc4c3)c2c1 | enzyme activity | inhibitor | – | 1 µM | activity vs control | 114%
C[C@H]1CC[C@H](n2c3cnccc3c3cnc(Nc4ccc5c(n4)CCN(C(=O)CO)C5)nc32)CC1 | cell-free assay | – | – | 1 µM | remaining signal | 100%
CC#CC(=O)N1CCC[C@H]1c1nc(-c2ccc(C(=O)Nc3ccccn3)cc2)c2c(N)nccn12 | enzyme activity | inhibitor | – | 1 µM | inhibition | 5%
COc1ccc2[nH]c3c4[nH]c5ccc(OC)cc5c4c4c(c3c2c1)C(=O)NC4=O | binding | – | – | 1 µM | remaining binding | 59%
C#Cc1cc(-c2cc(Nc3nc(N[C@@H](C)c4ccc(F)cn4)ncc3Cl)n[nH]2)ccc1C=O | enzyme activity | inhibitor | – | 0.2 µM | inhibition | 5.56%
